Screens as filed in PubChem.
STAT1 blocker = inhibitors of IFN-gamma induced STAT1 signaling; NIH 3T3 STAT1-luciferase reporter, luminescence; inhibition, % at 5.5 µM; 0.35% of 200,000 active;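 active = inhibition above a set limit, the mean inhibition across all tested compounds plus 3 SD, cut at about 34% in these data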;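 note: 0% = IFN-gamma with DMSO and 100% = IFN-gamma with 300 µM nifuroxazide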
STAT3 activator = activators of IL-6 induced STAT3 signaling; U3A cells, IL-6 STAT3-luciferase reporter, luminescence; 100% = signal with IL-6 EC80 alone; activation (% of control), % at 5.6 µM; 0.91% of 190,000 active; AID 871;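 active = activation above the screen-wide mean of compound activation plus 3 SD, cut at about 130% in these data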;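 note: 0% = background luminescence of wells with medium and substrate only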
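Detection: reporter luminescence signal / Assay system: STAT1-lacking human U3A cells, STAT3 luciferase reporter / Incubation: compound pre-incubation 1 h before IL-6, then 6 h stimulation at 37 °C / Control set: IL-6-only high control / Read-out: % activation relative to IL-6 control / Probe or stimulus: Interleukin-6, 33 ng/mL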
STAT3 inh = STAT3 signaling inhibition; U3A cells, IL-6 STAT3-luciferase reporter, luminescence; host cell line lacks STAT1; inhibition, % at 5.5 µM; 0.89% of 190,000 active;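 active = inhibition above the mean inhibition across all screened compounds plus 3 SD, cut at about 44% in these data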;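 note: 0% = DMSO only wells and 100% = 100 µM nifuroxazide control wells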
STAT1 activator = increases IFN-gamma driven STAT1 reporter signal | NIH 3T3 STAT1-luciferase reporter, luminescence; 100% = IFN-gamma alone, no compound | 2.6% of 200,000 active | activation (% of control), % at 5.5 µM;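 active = activation above the screen-wide mean activation plus 3 SD, cut at about 130% in these data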;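 note: raw ratio to IFN-gamma control signal so 100% means no change and 0% no light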
NF-kB expr up = compounds increasing NF-kB expression in human neuronal cells; fold change at 12.5 µM; NF-kB reporter expression; active compounds read high; 1.6% of 190,000 active; in the data active = fold change above about 3.3
APP 5'UTR act = activates APP 5'UTR luciferase reporter | SH-SY5Y APP 5'UTR luciferase reporter, luminescence; zero percent = DMSO vehicle wells | activation, % at 2 µM | 1% of 190,000 active | AID 1276;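 active = activation above a set limit, based on mean plus 3 SD of controls, cut at about 140% in these data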
Numbers without * were called inactive. Only some compounds are listed: those with a hit (about 4.9% of all), similar ones and a draw of the others.

Results for Cc1cc(C(=O)CSc2nc3ccccc3c(=O)n2C)c(C)n1CC1CCCO1 (configuration not stated) ?
STAT1 blocker: 38*; STAT3 activator: 32; STAT3 inh: 82*; STAT1 activator: 64; NF-kB expr up: 0.58; APP 5'UTR act: -17

Results for O=C(COC(=O)c1cccnc1Cl)c1ccccc1 ?
STAT1 blocker: -33; STAT3 activator: 103; STAT3 inh: 1; STAT1 activator: 130*; NF-kB expr up: 1.3; APP 5'UTR act: 0

What do the screens show for `CC(=O)N1N=C(c2ccc(Cl)cc2)OC1c1ccc(C(C)C)cc1` (configuration not stated)?
STAT1 blocker: -36; STAT3 activator: 123; STAT3 inh: -21; STAT1 activator: 133*; NF-kB expr up: 1.6; APP 5'UTR act: -10

Results for COc1ccc(NC(C)=O)cc1NC(=O)c1ccc(C#N)cc1 ?
STAT1 blocker: 5; STAT3 activator: 97; STAT3 inh: 6; STAT1 activator: 94; NF-kB expr up: 2.1; APP 5'UTR act: -2

What do the screens show for `Cc1cccc(NC(=O)c2ccccc2OCC(=O)N2CCCC2)c1C`?
STAT1 blocker: -4; STAT3 activator: 100; STAT3 inh: 5; STAT1 activator: 100; NF-kB expr up: 0.88; APP 5'UTR act: 17

How did C/C(O)=C(/N=O)C(=O)Nc1ccccc1 do in these assays?
STAT1 blocker: -12; STAT3 activator: 102; STAT3 inh: 1; STAT1 activator: 111; NF-kB expr up: 1.1; APP 5'UTR act: 11

What do the screens show for `COc1ccc(C(=O)Nc2nc3ccccc3[nH]2)cc1OC`?
STAT1 blocker: -31; STAT3 activator: 85; STAT3 inh: 20; STAT1 activator: 129*; NF-kB expr up: 2.4; APP 5'UTR act: 92

What do the screens show for `Cc1ccc(-c2cc(NC(=O)CCl)n(-c3ccccc3)n2)cc1`?
STAT1 blocker: 0; STAT3 activator: 80; STAT3 inh: 24; STAT1 activator: 100; NF-kB expr up: 3; APP 5'UTR act: 28

What do the screens show for `N/C(=N\OC(=O)/C=C/c1ccccc1)c1ccncc1`?
STAT1 blocker: -28; STAT3 activator: 97; STAT3 inh: 9; STAT1 activator: 124; NF-kB expr up: 1.5; APP 5'UTR act: 72

What do the screens show for `Cc1ccnc(NC(=O)c2ccc(N3C(=O)CCC3=O)cc2)c1`?
STAT1 blocker: -28; STAT3 activator: 104; STAT3 inh: 0; STAT1 activator: 126; NF-kB expr up: 1.4; APP 5'UTR act: 2

How did O=C(CSc1cn(CCNC(=O)c2cccs2)c2ccccc12)NC1CCCC1 do in these assays?
STAT1 blocker: 10; STAT3 activator: 96; STAT3 inh: 10; STAT1 activator: 91; NF-kB expr up: 0.79; APP 5'UTR act: -17

How did O=C(NC1CCCCCC1)C(=S)NCCc1ccccc1 do in these assays?
STAT1 blocker: -7; STAT3 activator: 109; STAT3 inh: -9; STAT1 activator: 105; NF-kB expr up: 1.5; APP 5'UTR act: -22

How did CCCC(=O)NC(Nc1cccc(C(F)(F)F)c1)C(Cl)(Cl)Cl (configuration not stated) do in these assays?
STAT1 blocker: 14; STAT3 activator: 91; STAT3 inh: 17; STAT1 activator: 87; NF-kB expr up: 1.1; APP 5'UTR act: -5

Results for Cc1ccc(S(=O)(=O)n2nc(C)cc2C)cc1 ?
STAT1 blocker: -1; STAT3 activator: 94; STAT3 inh: 7; STAT1 activator: 101; NF-kB expr up: 1.3; APP 5'UTR act: -10

How did O=C(COc1ccc(F)cc1)N1CCC(c2ccccc2)C1 (configuration not stated) do in these assays?
STAT1 blocker: -39; STAT3 activator: 111; STAT3 inh: -9; STAT1 activator: 136*; NF-kB expr up: 2; APP 5'UTR act: 47

How did Fc1ccccc1/C=N/Nc1ncnc2nc[nH]c12 do in these assays?
STAT1 blocker: -41; STAT3 activator: 89; STAT3 inh: 12; STAT1 activator: 137*; NF-kB expr up: 1.8; APP 5'UTR act: 45

What do the screens show for `O=C(Nn1cc(C(=O)Nc2ccccc2F)c2ccccc2c1=O)c1cnccn1`?
STAT1 blocker: 7; STAT3 activator: 102; STAT3 inh: 0; STAT1 activator: 92; NF-kB expr up: 1.3; APP 5'UTR act: -13

Results for Cc1nc2nc(NCc3cccs3)nn2c(C)c1Cl ?
STAT1 blocker: -4; STAT3 activator: 88; STAT3 inh: 19; STAT1 activator: 104; NF-kB expr up: 1.2; APP 5'UTR act: 5

How did CCCc1ccc(OCc2ccc(C(=O)OC)o2)c(OC)c1 do in these assays?
STAT1 blocker: -35; STAT3 activator: 110; STAT3 inh: -12; STAT1 activator: 132*; NF-kB expr up: 2.8; APP 5'UTR act: 71

How did COC(=O)c1sccc1N/N=C/c1cccc(Oc2ccccc2)c1 do in these assays?
STAT1 blocker: -37; STAT3 activator: 97; STAT3 inh: 1; STAT1 activator: 138*; NF-kB expr up: 0.93; APP 5'UTR act: 176*

How did COc1ccc(OC)c(NC(=O)Nc2cc(C(=O)O)ccc2C)c1 do in these assays?
STAT1 blocker: -10; STAT3 activator: 105; STAT3 inh: 6; STAT1 activator: 108; NF-kB expr up: 1; APP 5'UTR act: -4

What do the screens show for `COc1ccc(NC(=O)CN2CCN(C3c4ccccc4-c4ccccc43)CC2)cc1`?
STAT1 blocker: 2; STAT3 activator: 106; STAT3 inh: -4; STAT1 activator: 99; NF-kB expr up: 1.2; APP 5'UTR act: -14

What do the screens show for `CC(=O)c1c(C)[nH]c(C(=O)Nc2nccs2)c1C`?
STAT1 blocker: -38; STAT3 activator: 106; STAT3 inh: 2; STAT1 activator: 133*; NF-kB expr up: 2.6; APP 5'UTR act: 58

Results for O=C(Nc1nccs1)c1ccc(-c2ccc(F)cc2)o1 ?
STAT1 blocker: -33; STAT3 activator: 86; STAT3 inh: 19; STAT1 activator: 129*; NF-kB expr up: 3.1; APP 5'UTR act: 157*

How did CN(C)S(=O)(=O)Oc1ccc(C(=O)Nc2cccc(Cl)c2)cc1 do in these assays?
STAT1 blocker: -48; STAT3 activator: 104; STAT3 inh: 3; STAT1 activator: 143*; NF-kB expr up: 2.3; APP 5'UTR act: 123

How did COC(=O)C(NC(=O)c1ccco1)(Nc1ccc(Br)cn1)C(F)(F)F (configuration not stated) do in these assays?
STAT1 blocker: 5; STAT3 activator: 107; STAT3 inh: -1; STAT1 activator: 96; NF-kB expr up: 1.1; APP 5'UTR act: 13

Results for CCn1c(/C=C/c2c[nH]c3ccccc23)nc2ccccc2c1=O ?
STAT1 blocker: -55; STAT3 activator: 99; STAT3 inh: 4; STAT1 activator: 148*; NF-kB expr up: 3.4*; APP 5'UTR act: 182*
